The subject of assay [1] is Mus musculus. The experiment in a line: In vivo inhibition of FAAH in Swiss Webster mouse brain using [3H]-ethanolamine as substrate at 1 mg/kg, ip after 1 hr by liquid scintillation counting analysis relative to control. It counts as functional. To be noted: route intraperitoneal.
Assay [2] concerns Mus musculus. The experiment in a line: In vivo inhibition of FAAH in Swiss Webster mouse brain using [3H]-ethanolamine as substrate at 40 mg/kg, sc after 1 hr by liquid scintillation counting analysis in presence of Abcg2 inhibitor Ko-143. Format: functional, organism-based. Also noted: dose 40 mg/kg.
Assay [3] deals with Mus musculus. The assay is described as follows: In vivo inhibition of FAAH in Swiss Webster mouse liver using [3H]-ethanolamine as substrate at 1 mg/kg, ip after 1 hr by liquid scintillation counting analysis relative to control. Format: functional. Particulars: route intraperitoneal.
For assay [4], the system named is Mus musculus. The experiment in a line: In vivo inhibition of FAAH in sc dosed Swiss Webster mouse brain using [3H]-ethanolamine as substrate after 1 hr by liquid scintillation counting analysis. It counts as functional, organism-based.
Assay [5] has as its system Mus musculus. The assay is described as follows: In vivo inhibition of FAAH in Swiss Webster mouse brain using [3H]-ethanolamine as substrate at 75 mg/kg, sc after 1 hr by liquid scintillation counting analysis. Format: functional, organism-based. Also noted: dose 75 mg/kg.
The subject of assay [6] is Mus musculus. The assay is described as follows: In vivo inhibition of FAAH in ip dosed Swiss Webster mouse brain using [3H]-ethanolamine as substrate after 1 hr by liquid scintillation counting analysis. Format: functional.
The subject of assay [7] is Mus musculus. The assay is described as follows: In vivo inhibition of FAAH in Swiss Webster mouse brain using [3H]-ethanolamine as substrate at 25 mg/kg, sc after 1 hr by liquid scintillation counting analysis in presence of Abcg2 inhibitor Ko-143. Format: functional, organism-based. On the set-up: dose 25 mg/kg. An outline of the steps:
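Adult male Swiss-Webster mice (25-30 g) got Ko-143 (15 mg/kg, i.p., in saline/PEG400/Tween80 18:1:1 with 30% DMSO) 20 min before a single s.c. dose of inhibitor in the same vehicle without DMSO. Brain taken 1 h later and homogenate supernatant (1000 × g) assayed: 37°C, 30 min, pH 7.5 Tris, 0.05% BSA, 10 μM anandamide plus [ethanolamine-3H]anandamide, aqueous-phase scintillation counting; mean ± s.e.m., n = 3-4.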

Assay [8] concerns Mus musculus. The experiment in a line: In vivo inhibition of FAAH in ip dosed Swiss Webster mouse peripheral tissue. Format: functional.
Assay [9] concerns Mus musculus. The assay is described as follows: In vivo inhibition of FAAH in ip dosed Swiss Webster mouse liver. It counts as functional.
The target in assay [10] is T1, Fatty-acid amide hydrolase 1 (Rattus norvegicus, UniProt P97612).
T1 sequence (P97612 whole entry): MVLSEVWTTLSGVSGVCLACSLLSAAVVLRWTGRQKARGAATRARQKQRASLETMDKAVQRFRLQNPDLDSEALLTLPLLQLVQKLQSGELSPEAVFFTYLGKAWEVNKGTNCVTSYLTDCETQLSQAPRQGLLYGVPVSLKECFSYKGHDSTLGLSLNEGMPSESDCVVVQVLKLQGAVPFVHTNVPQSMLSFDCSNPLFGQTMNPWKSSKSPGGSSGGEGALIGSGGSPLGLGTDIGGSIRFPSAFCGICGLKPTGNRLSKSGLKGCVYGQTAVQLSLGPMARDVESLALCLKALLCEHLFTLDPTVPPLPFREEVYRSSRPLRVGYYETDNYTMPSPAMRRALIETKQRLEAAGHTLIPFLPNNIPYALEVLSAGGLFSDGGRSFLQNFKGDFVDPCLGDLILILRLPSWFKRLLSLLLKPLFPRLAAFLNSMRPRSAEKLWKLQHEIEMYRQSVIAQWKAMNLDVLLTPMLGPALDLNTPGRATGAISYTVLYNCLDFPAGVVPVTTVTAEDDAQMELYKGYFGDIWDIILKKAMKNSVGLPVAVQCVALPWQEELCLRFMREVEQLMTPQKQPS
The assay is described as follows: Inhibition of Wistar rat brain FAAH using [3H]-ethanolamine as substrate preincubated for 20 mins followed by substrate addition by liquid scintillation counting analysis. An outline of the steps: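 FAAH source was the membrane homogenate of Wistar rat brain (50 μg protein). It was preincubated with inhibitor for 20 min at 37°C, then incubated 30 min at 37°C in Tris 50 mM pH 7.5 with 0.05% fatty acid-free BSA, 10 μM anandamide and anandamide[ethanolamine-3H]. The reaction was stopped with chloroform/methanol (1:1), and aqueous-layer radioactivity was counted by liquid scintillation to give IC50.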

Activity calls are given as the source filed them. The calls are words filed in the database; no cut-off is given here.

Take `NC(=O)c1cccc(-c2cc(OC(=O)NC3CCCCC3)ccc2C(=O)O)c1`: the inhibition in vivo at 1 mg/kg with Mus musculus [1] was -2.1%; with Mus musculus [3] it was 86.3%. Moreover, the inhibition result in the assay with Mus musculus [2] and with Mus musculus [5] was “inactive” in each case. Further, in the assay on Mus musculus [4], the inhibition entry was “Dose-dependent effect”.
Regarding `NC(=O)c1cccc(-c2cc(OC(=O)NC3CCCCC3)ccc2O)c1`, the results for the inhibition in vivo at 1 mg/kg with Mus musculus [1] and in the assay with Mus musculus [3] were -3% and 91.7%, respectively. Besides, the ED50 in the assay on Mus musculus [6] came to 40 mg/kg; in the assay with Mus musculus [8], 0.2 mg/kg; with Mus musculus [9] it was 0.2 mg/kg. Further, the inhibition entry in the assay with Mus musculus [7] was “Active”. For the same molecule, the inhibition result in the assay on Mus musculus [4] was “Dose-dependent effect”.
Take `CC(O)c1cccc(-c2cc(OC(=O)NC3CCCCC3)ccc2O)c1` (stereo not given): the values for the inhibition in vivo at 1 mg/kg in the assay with Mus musculus [1] and in the assay on Mus musculus [3] were 89.6% and 80.9%, respectively. The molecule also registered an IC50 in assay [10] of 2 nM.
With `NC(=O)c1cccc(-c2cc(O)cc(OC(=O)NC3CCCCC3)c2)c1`, the inhibition in vivo at 1 mg/kg with Mus musculus [1] was -4.2%; in the assay on Mus musculus [3] it was 89.5%. In the assay with Mus musculus [6], this molecule had an ED50 of 75 mg/kg. Moreover, in the assay with Mus musculus [2], the inhibition entry is “Active”. The inhibition entry in the assay with Mus musculus [4] is “Dose-dependent effect”.

Values taken from ChEMBL document CHEMBL2401720, “Synthesis and structure-activity relationship studies of O-biphenyl-3-yl carbamates as peripherally restricted fatty acid amide hydrolase inhibitors” (J Med Chem, 2013).
